This passage reports IC50, Survival and Activity results from ChEMBL document CHEMBL2311380, “The first total synthesis and biological evaluation of marine natural products ma'edamines A and B” (Bioorg Med Chem Lett, 2013).

For assay [1], the system named is A549. The assay can be described thus: Cytotoxicity against human lung adenocarcinoma cell line A549 assessed as inhibition of cell viability measured after 24 hrs by MTT assay. Type of assay: functional, cell-based. The note with it: A549, 24 h. In outline: (§1)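 Exponentially growing cells exposed to compound, then allowed to proliferate for two to three population doubling times; surviving cells quantified by MTT reduction by mitochondrial dehydrogenase to formazan, dissolved in DMSO and read at 570 nm.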

Assay [2] has as its system MCF7. The assay can be described thus: Cytotoxicity against human breast cancer cell line MCF7 assessed as cell survival measured after 24 hrs by MTT assay relative to control. The class given is functional. In outline:
(§2)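 Cells in exponential growth exposed to compound, then left to proliferate for two to three population doubling times so viable, proliferating cells are told apart from non-proliferating ones. Surviving cells estimated by MTT reduction to formazan by mitochondrial dehydrogenase; formazan dissolved in DMSO and read at 570 nm.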
For orientation: Tetrazolium dyes change colour on reduction, which living cells bring about.

A further assay deals with B16-F10. The assay can be described thus: Cytotoxicity against mouse melanoma cell line B16F10 assessed as inhibition of cell viability measured after 24 hrs by MTT assay. The note with it: B16-F10, 24 h. Type of assay: functional, cell-based. Summed up: as §1
In assay [3] the test system is MCF7. Description: Induction of apoptosis in human MCF7 cells assessed as DNA laddering at IC50 concentration measured after 24 hrs by DNA laddering assay relative to control. The class given is functional, cell-based. In outline: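 DNA from treated and untreated cells run on a gel and examined for fragmentation (laddering).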
For assay [4], the system named is MCF7. The assay can be described thus: Induction of apoptosis in human MCF7 cells assessed as double-strand DNA break at IC50 concentration measured after 24 hrs by comet assay relative to control. Type of assay: functional, cell-based. In outline:
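Treated cells embedded in low melting agarose on a microscope slide, lysed at alkaline pH, electrophoresed at high pH, then examined for comet tails as a sign of double-strand DNA breaks, with untreated cells as control.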

For a further assay, the system named is HepG2. Description: Cytotoxicity against human liver hepatocellular carcinoma cell line HepG2 assessed as inhibition of cell viability measured after 24 hrs by MTT assay. The class given is functional, cell-based. Conditions: HepG2, 24 h. In outline: as §1
Assay [5] has as its system COLO 205. The assay can be described thus: Cytotoxicity against human colon cancer line COLO205 assessed as inhibition of cell viability measured after 24 hrs by MTT assay. Type of assay: functional, cell-based. Conditions: COLO 205, 24 h. In outline:
as §1

For assay [6], the system named is MCF7. Description: Cytotoxicity against human breast cancer cell line MCF7 assessed as inhibition of cell viability […] by MTT assay. Type of assay: functional, cell-based.
Another assay has as its system THP-1. The assay can be described thus: Cytotoxicity against human acute monocytic leukemia cell line THP1 assessed as inhibition of cell viability measured after 24 hrs by MTT assay. Type of assay: functional, cell-based. Conditions: THP-1, 24 h. Summed up: as §1
In assay [7] the test system is MCF7. The assay can be described thus: Cytotoxicity against human colon cancer line MCF7 assessed as cell death measured at 1 ug/mL after 24 hrs by MTT assay. The class given is functional. In outline:
as §2

The subject of assay [8] is A549. Description: Cytotoxicity against human […] assessed as cell death measured at 2 ug/mL after 24 hrs by MTT assay. The class given is functional. In outline: as §2
Assay [9] relates to MCF7. Description: Cytotoxicity against human colon cancer line MCF7 assessed as cell death measured at 10 ug/mL after 24 hrs by MTT assay. The class given is functional. In outline: as §2
Assay [10] has as its system COLO 205. Description: Cytotoxicity against human colon cancer line COLO205 assessed as cell death measured at 1 ug/mL after 24 hrs by MTT assay. Type of assay: functional. In outline:
as §2

Assay [11] relates to MCF7. Description: Cytotoxicity against human colon cancer line MCF7 assessed as cell death measured at 7 ug/mL after 24 hrs by MTT assay. Type of assay: functional. In outline:
as §2

For assay [12], the system named is COLO 205. Description: Cytotoxicity against human colon cancer line COLO205 assessed as cell death measured at 2 ug/mL after 24 hrs by MTT assay. Type of assay: functional. In outline: as §2
In assay [13] the test system is COLO 205. Description: Cytotoxicity against human colon cancer line COLO205 assessed as cell death measured at 7 ug/mL after 24 hrs by MTT assay. The class given is functional. In outline: as §2
Assay [14] relates to COLO 205. Description: Cytotoxicity against human colon cancer line COLO205 assessed as cell death measured at 10 ug/mL after 24 hrs by MTT assay. Type of assay: functional. Summed up: as §2
Assay [15] deals with A549. The assay can be described thus: Cytotoxicity against human […] assessed as cell death measured at 10 ug/mL after 24 hrs by MTT assay. The class given is functional. Summed up:
as §2

Assay [16] deals with MCF7. The assay can be described thus: Cytotoxicity against human colon cancer line MCF7 assessed as cell death measured at 2 ug/mL after 24 hrs by MTT assay. Type of assay: functional. In outline: as §2
The test system of assay [17] is A549. The assay can be described thus: Cytotoxicity against human […] assessed as cell death measured at 5 ug/mL after 24 hrs by MTT assay. Type of assay: functional. In outline: as §2
For assay [18], the system named is MCF7. The assay can be described thus: Cytotoxicity against human colon cancer line MCF7 assessed as cell death measured at 5 ug/mL after 24 hrs by MTT assay. The class given is functional. Summed up: as §2
Assay [19] has as its system COLO 205. The assay can be described thus: Cytotoxicity against human colon cancer line COLO205 assessed as cell death measured at 5 ug/mL after 24 hrs by MTT assay. The class given is functional. In outline:
as §2

Assay [20] has as its system A549. Description: Cytotoxicity against human […] assessed as cell death measured at 7 ug/mL after 24 hrs by MTT assay. The class given is functional. In outline:
as §2

Assay [21] has as its system A549. The assay can be described thus: Cytotoxicity against human […] assessed as cell death measured at 1 ug/mL after 24 hrs by MTT assay. The class given is functional. Summed up:
as §2

The source made the active and inactive calls. The calls are words filed in the database; no cut-off is given here.

Consider `CNCCCOc1c(Br)cc(-c2c[nH]c(=O)c(Cc3ccc(OC)c(Br)c3)n2)cc1Br` [Ma'edamine B], for which the IC50 – broadly, the concentration that gives 50% inhibition – in the assay with A549 [1] stood at 15.4 µM; with B16-F10 it was 53.3 µM; with HepG2 it was 42.8 µM; in the assay on COLO 205 [5], 10.3 µM; in the assay on MCF7 [6], 10.9 µM; with THP-1, 90.7 µM. Further, in the assay with MCF7 [2], the Survival came to 49.256%. In addition, the result with MCF7 [3] and in the assay with MCF7 [4] was Active.

In the case of `COc1ccc(Cc2nc(-c3cc(Br)c(OCCCN(C)C)c(Br)c3)cnc2Cl)cc1Br`, the IC50 worked out at 14.4 µM in the assay with A549 [1] and 87.3 µM in the assay on THP-1.

Consider `COc1ccc(Cc2nc(-c3cc(Br)c(O)c(Br)c3)c[nH]c2=O)cc1Br`, for which the figures for the IC50 in the assay with A549 [1] and in the assay on THP-1 were 52 µM and 125 µM, respectively.

`COc1cc([C@@H]2c3cc4c(cc3[C@@H](O[C@@H]3O[C@@H]5CO[C@@H](C)O[C@H]5[C@H](O)[C@H]3O)[C@H]3COC(=O)[C@H]23)OCO4)cc(OC)c1O` [ETOPOSIDE]: the Activity in the assay with MCF7 [7] came to 4.3%; in the assay on A549 [8] it was 93.4%; with MCF7 [9], 51%; in the assay on COLO 205 [10], 17.8%; in the assay on MCF7 [11], 33.7%; in the assay with COLO 205 [12], 39.2%. Besides, the Activity is given as 100% in the assay with COLO 205 [13]; 100% with COLO 205 [14]; 100% in the assay with A549 [15]; 8.9% with MCF7 [16]; 100% in the assay on A549 [17]; 23.9% in the assay with MCF7 [18]. For the same molecule, the Activity amounted to 78.7% in the assay with COLO 205 [19], 100% in the assay with A549 [20] and 47.9% in the assay with A549 [21]. For the same molecule, the IC50 in the assay with COLO 205 [5] amounted to 5.3 µM; with MCF7 [6] it was 16.3 µM.

As for `COc1ccc(Cc2nc(-c3cc(Br)c(OCCCN(C)C)c(Br)c3)c[nH]c2=O)cc1Br` [Ma'edamine A], the IC50 in the assay with A549 [1] was determined as 12.2 µM; in the assay on B16-F10, 16.7 µM; in the assay with HepG2, 29.6 µM; in the assay with COLO 205 [5], 7.9 µM; in the assay on MCF7 [6], 6.9 µM; in the assay on THP-1, 46.2 µM. For the same molecule, the Survival in the assay with MCF7 [2] is 47.7%. In addition, the result with MCF7 [3] and in the assay on MCF7 [4] was Active.

`COc1ccc(Cc2nc(-c3cc(Br)c(O)c(Br)c3)cnc2Cl)cc1Br`: the IC50 with A549 [1] was 41.2 µM; in the assay with THP-1 it was 108 µM.

On to `CNCCCOc1c(Br)cc(-c2cnc(Cl)c(Cc3ccc(OC)c(Br)c3)n2)cc1Br`, for which the IC50 is 25.3 µM with A549 [1] and 133 µM in the assay with THP-1.
